Results reported in ChEMBL document CHEMBL1152670, “Synthesis and in vitro evaluation of aspartate transcarbamoylase inhibitors” (Bioorg Med Chem, 2009).
Activity calls are given as the source filed them. The calls are words filed in the database; no cut-off is given here.

Legend:
[1] = Inhibition of histidine-tagged Escherichia coli ATCase catalytic domain assessed as N-carbamoyl-L-aspartate formation by colorimetric assay
Method in brief: (§1)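 E. coli His-tagged C3 (catalytic subunit) ATCase, purified from pEK17/EK1104, at 75 ng/mL. Assay at room temperature in 0.1 M Tris-acetate pH 8.3 with 10 mM L-aspartate. […] N-carbamoyl-L-aspartate formation was read colorimetrically. Ki and inhibition mode were taken from the kinetics.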

Escherichia coli [2] = experiment: Ratio of compound Ki to N-phosphonacetyl-L-aspartate Ki for histidine-tagged Escherichia coli ATCase catalytic domain
Escherichia coli [3] = experiment: Inhibition of histidine-tagged Escherichia coli ATCase catalytic domain assessed as N-carbamoyl-L-aspartate formation at 0.5 to 6 uM by colorimetric assay
Method in brief: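 E. coli His-tagged C3 ATCase catalytic subunit (75 ng/mL), purified from strain/plasmid pEK17/EK1104, run at room temperature in 0.1 M Tris-acetate pH 8.3 with 10 mM L-aspartate. N-carbamoyl-L-aspartate formation read colorimetrically. […] Ki and inhibition mode derived from these kinetics.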

[4] = Uncompetitive inhibition of histidine-tagged Escherichia coli ATCase catalytic domain assessed as N-carbamoyl-L-aspartate formation by colorimetric assay; method in brief: as §1
Escherichia coli [5] = experiment: Ratio of compound Ki to (2S)-2-(2-(hydroxy(hydroxymethyl)phosphoryl)acetamido)succinic acid Ki for histidine-tagged Escherichia coli ATCase catalytic domain

SMILES | Ki ([1]; read-out: Ki) [nM] | Ratio Ki (Escherichia coli [2]) | also measured
O=C(O)C[C@H](NC(=O)CP(=O)(O)O)C(=O)O [PALA] | 16 | – | –
O=C(O)C[C@H](NC(=O)COP(=O)(O)O)C(=O)O | 210 | 13 | –
O=C(O)C[C@@H](C(=O)O)N1CP(=O)(O)CC1=O | – | – | Ki [1]: Not Active
O=C(O)CCC(=O)N[C@@H](CC(=O)O)C(=O)O | – | – | inhibition (Escherichia coli [3]): inactive
O=C(O)C[C@H](NC(=O)OCP(=O)(O)O)C(=O)O | – | – | Ki [1]: Not Active
O=C(O)C[C@@H](C(=O)O)N1CCP(=O)(O)CC1 | – | – | Ki [1]: Not Active
O=C(O)C[C@H](NC(=O)CP(=O)(O)CCO)C(=O)O | – | 156 | Ki [4]: 2500 nM; Ratio Ki (Escherichia coli [5]): 13
O=C(O)C[C@H](NC(=O)C[PH](=O)CO)C(=O)O (some centres not stated) | 190 | 12 | –
O=C(O)C[C@H](NC(=O)CP(=O)(O)CC(=O)O)C(=O)O | 3600 | 225 | –
O=C(O)C[C@H](NC(=O)C[PH](=O)O)C(=O)O | 420 | 26 | –
O=C(O)C[C@H](NC(=O)NCP(=O)(O)O)C(=O)O | 2100 | 131 | –
O=C(O)C[C@H](NC(=O)CC(C(=O)O)C(=O)O)C(=O)O | – | – | inhibition (Escherichia coli [3]): inactive
O=C(O)C[C@@H](C(=O)O)N1CCP(=O)(O)CC1=O | 1000 | 63 | –
O=C(O)CC(=O)N[C@@H](CC(=O)O)C(=O)O | – | – | inhibition (Escherichia coli [3]): inactive
